Each structure is given as a SMILES string.

For data set [1], the system named is Escherichia coli. Kind of data set: Minimum inhibitory concentration (MIC) against Escherichia coli NIHJ JC-2 in agar dilution method. It is filed as functional. Put shortly:
(§1)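 Agar dilution on sensitivity test agar. Overnight tryptose broth culture diluted in the same broth to about 10^6 cells/mL and inoculated onto agar containing serial twofold dilutions of antibiotic. Incubated at 37 °C for 18–20 h. MIC taken as the lowest concentration inhibiting visible growth.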
(Agar dilution tests growth on a series of plates holding different concentrations.)

The nature of data set [2]: Pseudo-first order rate of beta-lactam cleavage at pH 9.2 and 35 degrees C. It is filed as ADME. In a few lines: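 Alkaline hydrolysis at pH 9.2 and 35.0 °C, followed as loss of absorbance near 260 nm. This is a slightly lower pH than a pH 9.94 carbonate buffer (NaHCO3 + Na2CO3 + NaCl, μ = 0.5). Pseudo-first-order k is obtained by least squares over the linear regions at 95% confidence.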

Data set [3] is described as follows: V max(beta-lactam) measured in dimethyl sulfoxide. It is filed as ADME. In a few lines: (§2)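 IR stretching frequencies measured in dimethyl sulfoxide solution. Frequencies are calibrated against the rotational bands of the vapor.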
Data set [4] relates to Escherichia coli. Kind of data set: Minimum inhibitory concentration (MIC) against Escherichia coli NIHJ JC-2 in gradient plate method. It counts as functional. In a few lines: (§3)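 Gradient plate technique. Compound is incorporated into a tilted bottom agar layer, then overlaid horizontally with compound-free agar. A 10^6 cells/mL suspension is streaked across the gradient and incubated at 37 °C for 18–20 h. MIC is calculated from the growth distance along the streak and the original bottom-layer concentration.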

Data set [5] is described as follows: V max(amide I) measured in dimethyl sulfoxide. It is filed as ADME. Put shortly:
as §2

Data set [6] concerns Klebsiella pneumoniae. Kind of data set: Minimum inhibitory concentration (MIC) against Klebsiella pneumoniae SRL-1 iin agar dilution method. It is filed as functional. In a few lines:
as §1

The test system of data set [7] is Klebsiella pneumoniae. Kind of data set: Minimum inhibitory concentration (MIC) against Klebsiella pneumoniae SRL-1 in gradient plate method. It is filed as functional. Put shortly: as §3
The test system of data set [8] is Klebsiella pneumoniae. In words: Minimum inhibitory concentration (MIC) against Klebsiella pneumoniae SRL-1 in agar dilution method. It counts as functional. In a few lines:
as §1

What is called MIC is the lowest concentration found to suppress growth. A low value points to a more susceptible organism. Consider `CO[C@@]1(NC(=O)C(C(=O)[O-])c2ccc(O)cc2)C(=O)N2C(C(=O)[O-])=C(CSc3nnnn3C)COC21.[Na+].[Na+]` (some centres undefined), for which the MIC in data set [1] stood at 0.1 µg/mL; in data set [4], 0.09 µg/mL; in data set [6], 0.1 µg/mL; in data set [7] it was 0.06 µg/mL. This molecule showed a k in data set [2] of 0.178 h⁻¹. In addition, the results for the Vmax in data set [3] and in data set [5] were 1771.8 cm⁻¹ and 1686.6 cm⁻¹, respectively.

In data set [2], `CO[C@@]1(NC(=O)Cc2ccc(O)cc2)C(=O)N2C(C(=O)[O-])=C(CSc3nnnn3C)COC21.[Na+]` (some centres undefined) showed a k of 0.228 h⁻¹. Besides, the values for the Vmax in data set [3] and in data set [5] were 1772.9 cm⁻¹ and 1694.9 cm⁻¹, respectively. For the same molecule, the values for the MIC in data set [4] and in data set [7] were 0.08 µg/mL and 0.1 µg/mL, respectively.

As for `CO[C@@]1(NC(=O)C(C(=O)[O-])c2ccc(O)cc2)C(=O)N2C(C(=O)[O-])=C(CSc3nnnn3C)CSC21.[Na+].[Na+]` (some centres undefined), the MIC was 0.78 µg/mL in data set [1], 0.55 µg/mL in data set [4], 0.39 µg/mL in data set [6] and 0.37 µg/mL in data set [7]. For the same molecule, the k in data set [2] turned out to be 0.0239 h⁻¹. For the same molecule, the Vmax in data set [3] was determined as 1767.8 cm⁻¹; in data set [5], 1682.3 cm⁻¹.

Take `Cn1nnnc1SCC1=C(C(=O)[O-])N2C(=O)[C@@](C)(NC(=O)C(C(=O)[O-])c3ccc(O)cc3)C2OC1.[Na+].[Na+]` (some centres undefined): the MIC in data set [1] and in data set [8] was 12.5 µg/mL throughout. In data set [2], this molecule returned a k of 0.0148 h⁻¹. Moreover, the figures for the Vmax in data set [3] and in data set [5] were 1774.5 cm⁻¹ and 1668.2 cm⁻¹, respectively.

Regarding `COC1(NC(=O)C(C(=O)[O-])c2ccc(O)cc2)C(=O)N2C(C(=O)[O-])=C(CSc3nnnn3C)CCC21.[Na+].[Na+]` (centres undefined), the minimal inhibitory concentration (MIC) is 6.25 µg/mL in data set [1] and 3.13 µg/mL in data set [8]. Besides, the k in data set [2] came to 0.0694 h⁻¹. Besides, the Vmax came to 1757 cm⁻¹ in data set [3] and 1684.5 cm⁻¹ in data set [5].

In data set [2], `Cn1nnnc1SCC1=C(C(=O)[O-])N2C(=O)[C@@H](NC(=O)Cc3ccc(O)cc3)C2SC1.[Na+]` (some centres undefined) displayed a k of 0.0227 h⁻¹. The values for the Vmax in data set [3] and in data set [5] were 1773.1 cm⁻¹ and 1676.3 cm⁻¹, respectively. In addition, the MIC in data set [4] was determined as 1.2 µg/mL; in data set [7], 1.4 µg/mL.

Consider `Cn1nnnc1SCC1=C(C(=O)[O-])N2C(=O)[C@@H](NC(=O)C(C(=O)[O-])c3ccc(O)cc3)C2SC1.[Na+].[Na+]` (some centres undefined), for which the k in data set [2] stood at 0.0239 h⁻¹. Further, the Vmax in data set [3] was found to be 1770 cm⁻¹; in data set [5] it was 1669 cm⁻¹. In addition, the MIC in data set [4] was determined as 1.5 µg/mL; in data set [7], 2.3 µg/mL.

As to `Cn1nnnc1SCC1=C(C(=O)[O-])N2C(=O)[C@@H](NC(=O)Cc3ccc(O)cc3)C2OC1.[Na+]` (some centres undefined), the k in data set [2] was 0.139 h⁻¹. In addition, the Vmax is 1778.2 cm⁻¹ in data set [3] and 1674.5 cm⁻¹ in data set [5]. The figures for the MIC in data set [4] and in data set [7] were 0.34 µg/mL and 0.31 µg/mL, respectively.

On to `CO[C@@]1(NC(=O)Cc2ccc(O)cc2)C(=O)N2C(C(=O)[O-])=C(CSc3nnnn3C)CSC21.[Na+]` (some centres undefined), for which, in data set [2], the k worked out at 0.0351 h⁻¹. The Vmax turned out to be 1768.1 cm⁻¹ in data set [3] and 1690.6 cm⁻¹ in data set [5]. The MIC was 0.5 µg/mL in data set [4] and 1.3 µg/mL in data set [7].

`Cn1nnnc1SCC1=C(C(=O)[O-])N2C(=O)[C@@H](NC(=O)C(C(=O)[O-])c3ccc(O)cc3)C2OC1.[Na+].[Na+]` (some centres undefined) came in with a k in data set [2] of 0.127 h⁻¹. Further, the Vmax in data set [3] was determined as 1779.2 cm⁻¹; in data set [5], 1665.4 cm⁻¹. For the same molecule, the figures for the MIC in data set [4] and in data set [7] were 0.29 µg/mL and 0.3 µg/mL, respectively.

The record behind these values is ChEMBL document CHEMBL1122389, “Synthesis and substituent effects on antibacterial activity, alkaline hydrolysis rates, and infrared absorption frequencies of some cephem analogues related to latamoxef (moxalactam)” (J Med Chem, 1983).
